Measurements taken from ChEMBL document CHEMBL1932986, “Synthesis and in vitro antimycobacterial activity of compounds derived from (R)- and (S)-2-amino-1-butanol - The crucial role of the configuration” (Eur J Med Chem, 2012).
In brackets after ≈: the same amount, converted by molar mass. Activity calls are given as the source filed them. The rule behind the calls is not given here.

Legend:
[1] = test system: Mycobacterium tuberculosis; test: Ratio of ethambutol dihydrochloride MIC to compound MIC for Mycobacterium tuberculosis H37Rv; format: functional
[2] = test system: Mycobacterium tuberculosis; test: Antimycobacterial activity against Mycobacterium tuberculosis H37Rv after 45 days; format: functional
Procedure, shortened: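 Canetti proportion method. Compound in DMSO is added to Löwenstein–Jensen egg medium before coagulation (30 min, 85 °C), tested at three levels plus a lower one where needed. Tubes are inoculated with H37Rv at 10⁵ cells/ml and incubated 45 days at 37 °C. Colony counts versus drug-free control give percentage inhibition.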

[3] = Solubility of the compound in deionized water; format: physicochemical
Micrococcus luteus [4] = test: Antibacterial activity against Micrococcus luteus ATCC 9631 at 50 mg/ml after 24 hrs by agar diffusion test; format: functional
Procedure, shortened: (§1)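 Agar diffusion: wells in agar filled with […] DMSO solution of compound at various concentrations; diameter of clear zone around application point measured. Bacteria grown 24 h at 37 °C on nutrient agar. Compounds first screened at 50 mg/ml; those active then tested at lower concentrations. Bracketed value = lowest concentration (mg/ml) giving zone >11 mm, reported only if activity retained at ≤1.25 mg/ml.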

Saccharomyces cerevisiae = test: Antifungal activity against Saccharomyces cerevisiae ATCC 9763 at 50 mg/ml after 72 hrs by agar diffusion test; format: functional; settings: for zone of inhibition at 50000 µg/mL: ATCC 9763, 72 h, read-out: DIZ
Procedure, shortened: (§2)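 Agar diffusion: yeasts grown on yeast peptone dextrose agar and fungi on potato dextrose agar. Wells are filled with […] of compound solution in DMSO at various concentrations, and the clear-zone diameter is measured. Bracketed values give the lowest concentration (mg/ml) that produces a zone >11 mm. A first screen is run at 50 mg/ml.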

Escherichia coli = test: Antibacterial activity against Escherichia coli ATCC 8739 at 50 mg/ml after 24 hrs by agar diffusion test; format: functional; procedure, shortened: as §1
Bacillus mycoides = test: Antibacterial activity against Bacillus mycoides DSMZ 274 at 50 mg/ml after 24 hrs by agar diffusion test; format: functional; settings: for zone of inhibition at 50000 µg/mL: DSMZ 274, 24 h, read-out: DIZ; procedure, shortened: as §1
Bacillus subtilis = test: Antibacterial activity against Bacillus subtilis ATCC 6633 at 50 mg/ml after 24 hrs by agar diffusion test; format: functional; procedure, shortened: as §1
Bacillus = test: Antibacterial activity against Bacillus idosus B 241 at 50 mg/ml after 24 hrs by agar diffusion test; format: functional; procedure, shortened: as §1
Micrococcus luteus [5] = test: Antibacterial activity against Sarcina lutea ATCC 9341 at 50 mg/ml after 24 hrs by agar diffusion test; format: functional
Procedure, shortened: (§3)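 Agar diffusion: bacteria grown 24 h at 37 °C on nutrient agar. Wells in the agar are filled with […] of compound solution in DMSO at various concentrations. The diameter of the clear zone around the application point is measured. Bracketed values give the lowest concentration (mg/ml) that produces a zone >11 mm. A first screen is run at 50 mg/ml.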

Candida tropicalis = test: Antifungal activity against Candida tropicalis ATCC 20336 at 50 mg/ml after 72 hrs by agar diffusion test; format: functional; settings: ATCC 20336, 72 h, read-out: DIZ; procedure, shortened: as §2
HEK-293T = test: Cytotoxicity against human HEK293T cells after 72 hrs by MTT assay; format: cell-based
Procedure, shortened: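 293T cells in RPMI-1640 with 10% heat-inactivated FCS and 2 mM L-glutamine, 37 °C, 5% CO2. Cells seeded at 3.5 × 10⁵ cells/ml, grown 24 h, then exposed 72 h to DMSO-diluted compounds (final solvent ≤0.5%), ≥8 wells per concentration. MTT added 4 h, formazan dissolved in 5% HCOOH/2-propanol, absorbance read at 580 nm. IC50 obtained by sigmoidal nonlinear regression against untreated control.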

[6] = Selectivity index, ratio of IC50 for human HEK293T cells to MIC for Mycobacterium tuberculosis H37Rv; format: functional, HEK-293T
Acinetobacter johnsonii = test: Antibacterial activity against Acinetobacter johnsonii ATCC 17909 at 50 mg/ml after 24 hrs by agar diffusion test; format: functional; procedure, shortened: as §1
Bacillus cereus = test: Antibacterial activity against Bacillus cereus ATCC 11778 at 50 mg/ml after 24 hrs by agar diffusion test; format: functional; settings: for zone of inhibition at 50000 µg/mL: ATCC 11778, 24 h, read-out: DIZ; procedure, shortened: as §1
Priestia megaterium = test: Antibacterial activity against Bacillus megaterium NRRL 1353895 at 50 mg/ml after 24 hrs by agar diffusion test; format: functional; procedure, shortened: as §1
Staphylococcus aureus = test: Antibacterial activity against Staphylococcus aureus NRRL B 313 at 50 mg/ml after 24 hrs by agar diffusion test; format: functional; settings: for zone of inhibition at 50000 µg/mL: NRRL B 313, 24 h, read-out: DIZ; procedure, shortened: as §3
Penicillium chrysogenum = test: Antifungal activity against Penicillium chrysogenum CECT 2802 at 50 mg/ml after 72 hrs by agar diffusion test; format: functional; procedure, shortened: as §2

CC[C@@H](CO)NC(=O)/C=C/c1ccccc1
Ratio [1]: 2
MIC [2]: > 22.8 µM

CCNC(=O)N[C@@H](CC)CO
Ratio [1]: 2
MIC [2]: > 24.4 µM

CC[C@@H](CO)NCCN[C@@H](CC)CO.Cl.Cl [ETHAMBUTOL HYDROCHLORIDE]
solubility [3]: 100000 µg/mL
MIC [2]: 7.22 µM

CC[C@H](CO)NC(=O)/C=C/c1ccccc1
diameter of the inhibition zone (DIZ) (Micrococcus luteus [4]): inactive
solubility [3]: < 1000 µg/mL
zone of inhibition at 50000 µg/mL (Saccharomyces cerevisiae): 13 mm
diameter of the inhibition zone (DIZ) (Escherichia coli): inactive
zone of inhibition at 50000 µg/mL (Bacillus mycoides): 12 mm
diameter of the inhibition zone (DIZ) (Bacillus subtilis): inactive
diameter of the inhibition zone (DIZ) (Bacillus): inactive
zone of inhibition at 50000 µg/mL (Micrococcus luteus [5]; ATCC 9341, 24 h, read-out: DIZ): 15 mm
zone of inhibition at 50000 µg/mL (Candida tropicalis): 11 mm
IC50 (HEK-293T): 211 µM
Selectivity Index [6]: 23.1
MIC [2]: 9.12 µM (≈ 2 µg/mL)
diameter of the inhibition zone (DIZ) (Acinetobacter johnsonii): inactive
zone of inhibition at 50000 µg/mL (Bacillus cereus): 12 mm
zone of inhibition at 50000 µg/mL (Priestia megaterium; NRRL 1353895, 24 h, read-out: DIZ): 12 mm
zone of inhibition at 50000 µg/mL (Staphylococcus aureus): 12 mm

CC[C@@H](CO)NP(=O)(c1ccccc1)c1ccccc1
Ratio [1]: 2
MIC [2]: > 17.3 µM

CC[C@H](CO)Nc1ccc2c3c(cccc13)C(=O)N([C@H](CC)CO)C2=O
solubility [3]: < 1000 µg/mL
diameter of the inhibition zone (DIZ) (Saccharomyces cerevisiae): inactive
diameter of the inhibition zone (DIZ) (Bacillus mycoides): inactive
diameter of the inhibition zone (DIZ) (Bacillus subtilis): inactive
diameter of the inhibition zone (DIZ) (Bacillus): inactive
diameter of the inhibition zone (DIZ) (Micrococcus luteus [5]): inactive
IC50 (HEK-293T): 47 µM
Selectivity Index [6]: 3.4
MIC [2]: 14 µM (≈ 5 µg/mL)
diameter of the inhibition zone (DIZ) (Acinetobacter johnsonii): inactive
diameter of the inhibition zone (DIZ) (Bacillus cereus): inactive
diameter of the inhibition zone (DIZ) (Penicillium chrysogenum): inactive
diameter of the inhibition zone (DIZ) (Priestia megaterium): inactive
diameter of the inhibition zone (DIZ) (Staphylococcus aureus): inactive

CC[C@@H](CO)N1Cc2ccccc2C1=O
Ratio [1]: 2
MIC [2]: > 31.2 µM

CC[C@H](CO)N1Cc2ccccc2C1
solubility [3]: < 1000 µg/mL
zone of inhibition at 50000 µg/mL (Saccharomyces cerevisiae): 16 mm
zone of inhibition at 50000 µg/mL (Escherichia coli; ATCC 8739, 24 h, read-out: DIZ): 25 mm
zone of inhibition at 50000 µg/mL (Bacillus mycoides): 23 mm
zone of inhibition at 50000 µg/mL (Bacillus subtilis; ATCC 6633, 24 h, read-out: DIZ): 11 mm
zone of inhibition at 50000 µg/mL (Bacillus; B 241, 24 h, read-out: DIZ): 20 mm
zone of inhibition at 50000 µg/mL (Candida tropicalis): 21 mm
IC50 (HEK-293T): 122 µM
Selectivity Index [6]: 11.7
MIC [2]: 10.5 µM (≈ 2 µg/mL)
zone of inhibition at 50000 µg/mL (Bacillus cereus): 25 mm
zone of inhibition at 50000 µg/mL (Penicillium chrysogenum; CECT 2802, 72 h, read-out: DIZ): 10 mm
zone of inhibition at 50000 µg/mL (Staphylococcus aureus): 25 mm

CC[C@@H](CO)NC(=O)c1ccccc1O
Ratio [1]: 2
MIC [2]: > 23.9 µM
